Laboratory results published in publication PMC3483595 (ChemMedChem, 2012).
Values after ≈ are worked out from the molar mass of the structure shown. Values joined by “and” are separate entries in the source; they are usually repeats but may differ in a detail not shown here. Equal values may be shown once. Read-outs that look alike come from different tables or passages of the source.

Tests used:
[1] = molecular target: EcN68 SecA ATPase (Escherichia coli, UniProt P10408); assay: biochemical; assay type: biochemical
[2] = molecular target: T1, EcSecA translocation ATPase (Escherichia coli, UniProt P10408); details: read-out: IC50, translocation ATPase of SecA; cited from earlier work
[3] = test system: SecA-dependent protein translocation; details: read-out: IC50, in vitro protein translocation; cited from earlier work
[4] = molecular target: F1F0-ATPase (Escherichia coli, UniProt P0ABB0+P0ABB4); assay: F1F0-proton ATPase activity assay; assay type: biochemical; details: read-out: IC50, F1F0-ATPase; E. coli F1F0-proton ATPase in liposomes
In short: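 F1F0-ATPase from E. coli KY7485 membranes was partially purified by sucrose gradient and reconstituted into liposomes by dialysis. Released phosphate was read photometrically at 660 nm. Activity was expressed as % of the no-inhibitor control; at least triplicate.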

[5] = molecular target: EcSecA membrane ATPase (Escherichia coli, UniProt P10408); assay: Membrane ATPase assay of SecA with urea-washed BA13 membrane; assay type: biochemical; details: read-out: IC50, EcSecA membrane ATPase
In short: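 Purified full-length E. coli SecA (1.5 µg per 50 µL) was combined with 3 µg urea-washed membrane from E. coli BA13 (MC4100 secA13(am) supF(ts)). Phosphate was read at 660 nm and expressed as % of the no-inhibitor control; at least triplicate.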

[6] = molecular target: T1, EcSecA translocation ATPase; assay: Translocation ATPase assay of SecA with membrane and proOmpA; assay type: biochemical; details: read-out: IC50, EcSecA translocation ATPase
In short: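 Purified full-length E. coli SecA (1.5 µg per 50 µL) was combined with 3 µg urea-washed BA13 membrane plus 1 µg purified proOmpA precursor. Reaction: 1.2 mM ATP, ovalbumin, Tris-HCl pH 7.6, KCl, NH4Cl, Mg(OAc)2, DTT, 40°C within the linear range. Released phosphate was read at 660 nm and expressed as % remaining activity versus control; at least triplicate.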

[7] = molecular target: BsSecA intrinsic ATPase (Bacillus subtilis, UniProt P28366); assay: Intrinsic ATPase assay of full-length BsSecA; assay type: biochemical; details: read-out: IC50, BsSecA intrinsic ATPase; full-length B. subtilis SecA
In short: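 Full-length B. subtilis SecA was overexpressed from pT7div and purified, then used at 1.5 µg per 50 µL reaction in solution without membranes. Phosphate release was read at 660 nm and expressed as % remaining activity versus control; at least triplicate.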

[8] = test system: SecA-dependent protein translocation; assay: SecA-dependent in vitro translocation of proOmpA into membrane vesicles; assay type: biochemical, E. coli; details: read-out: IC50, in vitro translocation of proOmpA into membrane vesicles; 35S-labeled proOmpA
[9] = test system: E. coli MC4100; assay: Plate assay of bacterial growth; assay type: cell-based; details: wild-type, overnight incubation
In short: (§1)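 Exponential-phase cells (OD600 0.5) were mixed into LB with 0.2% glucose and 0.75% soft agar and poured as a lawn. Test compound (1 µL; water- or DMSO-dissolved) was spotted on the set surface and plates were incubated overnight at 37°C. The MIC was the concentration giving a clear growth-inhibition zone relative to the surrounding lawn.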

[10] = test system: E. coli NR698; assay: Plate assay of bacterial growth; assay type: cell-based; details: for MIC, E. coli NR698: plate assay, leaky mutant, overnight incubation
[11] = test system: B. subtilis 168; assay: Plate assay of bacterial growth; assay type: cell-based; details: for MIC, B. subtilis 168: plate assay, overnight incubation
In short: as §1

[12] = test system: SecA ATPase; assay: Kinetic experiments versus ATP; assay type: biochemical; details: low ATP concentrations, data not shown
[13] = test system: E. coli NR698; assay: Liquid culture growth assay; assay type: cell-based; details: 50 µM, data not shown
[14] = test system: E. coli NR698; assay: Bactericidal effect assay; assay type: cell-based; details: 100 µM, one-hour treatment, exponential-phase cells
[15] = test system: B. subtilis 168; assay: Bactericidal effect assay; assay type: cell-based; details: 100 µM, one-hour treatment, exponential-phase cells
In short: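 Exponential-phase cultures (OD600 0.5) in LB with 0.2% glucose were exposed to test compound, with water as the control, for 1 h at 37°C. Cultures were serially diluted and spread on LB plates. Surviving CFU were counted after overnight growth at 37°C, and the effect was expressed as the drop in log CFU. At least triplicate; standard error of the mean.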

[16] = cited from earlier work

T1 sequence (P10408 whole entry): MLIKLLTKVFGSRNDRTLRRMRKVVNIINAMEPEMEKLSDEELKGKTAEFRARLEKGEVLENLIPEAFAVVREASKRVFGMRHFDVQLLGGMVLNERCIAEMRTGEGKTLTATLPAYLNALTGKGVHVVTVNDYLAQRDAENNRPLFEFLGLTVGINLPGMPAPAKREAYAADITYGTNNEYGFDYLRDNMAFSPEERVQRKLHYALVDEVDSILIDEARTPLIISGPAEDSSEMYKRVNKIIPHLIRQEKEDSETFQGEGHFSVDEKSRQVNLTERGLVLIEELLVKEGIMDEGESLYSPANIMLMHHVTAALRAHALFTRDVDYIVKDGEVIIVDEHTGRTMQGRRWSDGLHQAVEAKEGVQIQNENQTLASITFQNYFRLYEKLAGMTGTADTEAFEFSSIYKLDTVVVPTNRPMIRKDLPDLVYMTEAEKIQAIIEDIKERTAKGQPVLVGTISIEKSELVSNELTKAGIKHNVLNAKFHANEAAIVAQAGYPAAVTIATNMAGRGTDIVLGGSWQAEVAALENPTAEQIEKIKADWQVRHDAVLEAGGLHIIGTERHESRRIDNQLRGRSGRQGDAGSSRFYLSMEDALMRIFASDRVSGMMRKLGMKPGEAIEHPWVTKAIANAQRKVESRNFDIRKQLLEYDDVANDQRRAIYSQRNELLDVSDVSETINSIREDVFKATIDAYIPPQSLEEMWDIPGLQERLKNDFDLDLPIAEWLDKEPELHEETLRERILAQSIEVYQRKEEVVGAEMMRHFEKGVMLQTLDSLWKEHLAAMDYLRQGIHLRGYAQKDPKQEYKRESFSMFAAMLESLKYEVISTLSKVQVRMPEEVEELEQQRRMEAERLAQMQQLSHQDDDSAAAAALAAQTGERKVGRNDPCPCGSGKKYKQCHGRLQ
Chain of BsSecA intrinsic ATPase (P28366 whole entry): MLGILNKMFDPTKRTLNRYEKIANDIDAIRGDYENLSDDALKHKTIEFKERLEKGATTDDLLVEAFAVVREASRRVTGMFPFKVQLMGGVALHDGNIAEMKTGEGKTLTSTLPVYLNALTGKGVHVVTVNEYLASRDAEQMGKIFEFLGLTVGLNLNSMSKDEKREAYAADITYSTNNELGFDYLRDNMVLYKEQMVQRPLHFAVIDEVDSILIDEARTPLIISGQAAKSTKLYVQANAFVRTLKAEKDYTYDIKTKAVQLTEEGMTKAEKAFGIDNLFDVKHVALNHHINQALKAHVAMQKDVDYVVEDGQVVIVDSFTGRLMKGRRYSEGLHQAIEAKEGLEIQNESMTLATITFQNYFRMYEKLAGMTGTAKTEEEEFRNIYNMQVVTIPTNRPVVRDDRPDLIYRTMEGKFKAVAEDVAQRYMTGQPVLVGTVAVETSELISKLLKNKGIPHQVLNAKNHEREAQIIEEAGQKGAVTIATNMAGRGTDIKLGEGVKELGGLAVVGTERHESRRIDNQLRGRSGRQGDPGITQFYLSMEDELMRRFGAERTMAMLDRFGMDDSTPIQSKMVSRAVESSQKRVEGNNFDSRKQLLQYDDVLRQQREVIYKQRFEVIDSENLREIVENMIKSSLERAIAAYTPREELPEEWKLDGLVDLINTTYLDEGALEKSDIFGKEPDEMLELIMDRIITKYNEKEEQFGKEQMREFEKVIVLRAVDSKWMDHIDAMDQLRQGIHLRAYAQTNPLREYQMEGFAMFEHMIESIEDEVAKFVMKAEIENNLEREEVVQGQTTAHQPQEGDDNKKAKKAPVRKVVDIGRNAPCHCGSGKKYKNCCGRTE
Chain of EcN68 SecA ATPase (P10408 1-610): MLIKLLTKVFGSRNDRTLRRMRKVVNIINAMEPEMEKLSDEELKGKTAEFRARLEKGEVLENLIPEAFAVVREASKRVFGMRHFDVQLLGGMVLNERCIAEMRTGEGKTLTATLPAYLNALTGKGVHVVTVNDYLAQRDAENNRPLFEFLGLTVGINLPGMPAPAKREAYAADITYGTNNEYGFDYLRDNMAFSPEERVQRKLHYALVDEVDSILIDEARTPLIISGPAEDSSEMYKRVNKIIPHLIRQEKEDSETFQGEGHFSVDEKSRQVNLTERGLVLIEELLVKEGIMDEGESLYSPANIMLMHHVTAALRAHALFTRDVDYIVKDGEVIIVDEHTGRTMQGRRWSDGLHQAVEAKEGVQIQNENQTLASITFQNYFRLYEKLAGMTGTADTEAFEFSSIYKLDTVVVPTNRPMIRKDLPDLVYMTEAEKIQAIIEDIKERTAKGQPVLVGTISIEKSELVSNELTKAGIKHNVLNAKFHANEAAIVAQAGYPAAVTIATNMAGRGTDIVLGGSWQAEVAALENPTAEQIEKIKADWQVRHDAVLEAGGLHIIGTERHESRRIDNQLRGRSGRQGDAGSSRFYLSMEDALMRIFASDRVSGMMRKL
Chain of EcSecA membrane ATPase (P10408 whole entry): as the sequence (P10408 whole entry) above

[N-]=[N+]=[N-].[Na+] [Sodium azide]
Inhibition of the intrinsic ATPase of SecA ([1]; at concentrations as high as 10 mM, cf. Table 1 EcN68): not inhibited
IC50 [2]: 5000 µM
IC50 [3]: 600 µM

O.O=C([O-])c1ccccc1-c1c2cc(I)c(=O)c(I)c-2oc2c(I)c([O-])c(I)cc12.[Na+].[Na+] [EB, Erythrosin B]
IC50 [4]: ~30 µM
IC50 [5]: 12 µM
IC50 [6]: 10 µM
IC50 [7]: 70 µM
IC50 [8]: 4 µM
MIC, E. coli MC4100 [9]: >10000 µM
MIC, E. coli NR698 [10]: 250 to 500 µM
MIC, B. subtilis 168 [11]: 250 to 500 µM
Mode of inhibition against ATP [12]: competitive inhibitors against ATP

O=C1OC2(c3ccccc31)c1cc(Br)c(O)c(Br)c1Oc1c2cc(Br)c(O)c1Br [EY, Eosin Y]
IC50 [1]: 25 µM
MIC ([10]; Escherichia coli, NR698, read-out: MIC, E. coli NR698): 1000 to 2500 µM (≈ 648 to 1620 µg/mL)
MIC ([11]; Bacillus subtilis, 168, read-out: MIC, B. subtilis 168): 2500 µM (≈ 1620 µg/mL)

Dinitrofluorescein [DN]
MIC, E. coli NR698 [10]: 10000 to 20000 µM
MIC, B. subtilis 168 [11]: 10000 µM

O=C([O-])c1ccccc1-c1c2ccc(=O)c(I)c-2oc2c(I)c([O-])ccc12.[Na+].[Na+] [DI, Diiodofluorescein]
MIC, E. coli MC4100 [9]: >3000 µM
MIC, B. subtilis 168 [11]: 1000 µM

O=C1OC2(c3cc(I)c(O)c(I)c3Oc3c2cc(I)c(O)c3I)c2c(Cl)c(Cl)c(Cl)c(Cl)c21 [RB, Rose Bengal]
IC50 [4]: ~10 µM
IC50 [7]: 7 µM
IC50 [8]: 0.25 µM and ~0.25 µM
MIC, E. coli MC4100 [9]: >1000 µM
MIC, E. coli NR698 [10]: 3.1 µM (≈ 3.02 µg/mL)
MIC, B. subtilis 168 [11]: 3.1 µM (≈ 3.02 µg/mL)
Inhibition of growth in liquid culture [13]: completely inhibits
Decrease of cell survival (CFU) [14]: about 10 log units
Decrease of cell survival (CFU) [15]: ~8 log units
Mode of inhibition against ATP [12]: competitive inhibitors against ATP

C/C=C/[C@H]1C(C)=C[C@H]2C[C@H](C)[C@H](O)C[C@H]2[C@]1(C)/C=C(C)/C=C/C(=O)O [pannomycin]
MIC, antibacterial activity [16]: mM range
